Experimental data reported in ChEMBL document CHEMBL3286335, “Synthesis of 2,3,6-trideoxy sugar triazole hybrids as potential new broad spectrum antimicrobial agents” (Eur J Med Chem, 2014).
Converted amounts (≈) assume the structure as drawn.

What was measured:
[1] = test system: Sporothrix schenckii; assay: Antimicrobial activity against Sporothrix schenckii after 72 hrs by microbroth dilution method; assay type: functional
How it was run: (§1)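 Broth microdilution per NCCLS guidelines. Bacteria in Mueller-Hinton broth; fungi in MOPS-buffered RPMI 1640. Test compounds at 50-0.36 µg/mL, standard drugs over 32-0.0018 µg/mL. Inoculum 1-5 × 10^3 cells/mL, 35 °C in a moist chamber. A492 read at 24 h for bacteria, 48 h for C. albicans, 72 h for A. fumigatus, C. neoformans and S. schenckii, 96 h for T. mentagrophytes. MIC taken as 90% growth inhibition relative to growth control.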

[2] = test system: Staphylococcus aureus; assay: Antimicrobial activity against methicillin-resistant Staphylococcus aureus after 24 hrs by microbroth dilution method; assay type: functional
How it was run: (§2)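 Microbroth dilution in Mueller Hinton broth, following NCCLS guidelines. Test compounds were run at 50-0.36 µg/mL against an initial inoculum of 1-5 × 10^3 cells/mL. Plates were incubated in a moist chamber at 35 °C, and absorbance at 492 nm was read after 24 h. MIC was taken as 90% growth inhibition relative to the growth control.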

[3] = test system: Trichophyton mentagrophytes; assay: Antimicrobial activity against Trichophyton mentagrophytes after 96 hrs by microbroth dilution method; assay type: functional; how it was run: as §1
[4] = test system: L929; assay: Cytotoxicity against mouse L929 cells assessed as reduction in cell viability after 24 hrs by MTT assay; assay type: cell-based; conditions: l929, 24 h
How it was run: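 L929 fibroblasts in DMEM with 10% FBS at 37 °C, 5% CO2. Seeded at 1×10^3 cells per well, switched to serum-free DMEM at 90% confluency. Compounds from 1 mg/mL DMSO stocks tested at nine twofold dilutions for 24 h. MTT readout: viability = (A570−A630) sample / (A570−A630) control × 100.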

[5] = test system: Staphylococcus aureus; assay: Antimicrobial activity against vancomycin-resistant Staphylococcus aureus after 24 hrs by microbroth dilution method; assay type: functional; how it was run: as §2
[6] = test system: Aspergillus fumigatus; assay: Antimicrobial activity against Aspergillus fumigatus after 72 hrs by microbroth dilution method; assay type: functional; how it was run: as §1
[7] = test system: L929; assay: Cytotoxicity against mouse L929 cells assessed as change in morphology at 50 ug/ml after 24 hrs using Giemsa staining by phase contrast microscopy; assay type: cell-based; conditions: l929, 24 h
How it was run: (§3)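 Mouse fibroblast L929 cells grown in DMEM with 10% FBS and antibiotic/antimycotic at 37 °C, 5% CO2. Medium switched to serum-free DMEM at 90% confluency, then compounds added (DMSO stocks) for 24 h. Cells fixed, stained with Giemsa for 30 min at 37 °C, washed with PBS, air dried and examined by phase-contrast microscopy.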

[8] = test system: Candida albicans; assay: Antimicrobial activity against Candida albicans after 48 hrs by microbroth dilution method; assay type: functional; how it was run: as §1
[9] = test system: Klebsiella pneumoniae; assay: Antimicrobial activity against Klebsiella pneumoniae ATCC 27736 after 24 hrs by microbroth dilution method; assay type: functional; conditions: ATCC 27736, 24 h; how it was run: as §1
[10] = test system: Staphylococcus aureus; assay: Antimicrobial activity against Staphylococcus aureus ATCC 25923 after 24 hrs by microbroth dilution method; assay type: functional; conditions: ATCC 25923, 24 h; how it was run: as §1
[11] = test system: Escherichia coli; assay: Antimicrobial activity against Escherichia coli ATCC 9637 after 24 hrs by microbroth dilution method; assay type: functional; conditions: ATCC 9637, 24 h; how it was run: as §1
[12] = test system: L929; assay: Cytotoxicity against mouse L929 cells assessed as change in morphology at MIC after 24 hrs using Giemsa staining by phase contrast microscopy; assay type: cell-based; conditions: l929, 24 h; how it was run: as §3
[13] = test system: Cryptococcus neoformans; assay: Antimicrobial activity against Cryptococcus neoformans after 72 hrs by microbroth dilution method; assay type: functional; how it was run: as §1
[14] = test system: Pseudomonas aeruginosa; assay: Antimicrobial activity against Pseudomonas aeruginosa ATCC BAA-427 after 24 hrs by microbroth dilution method; assay type: functional; conditions: ATCC BAA-427, 24 h; how it was run: as §1
[15] = test system: Staphylococcus aureus; assay: Ratio of vancomycin MIC to compound MIC for Staphylococcus aureus ATCC 25923 after 24 hrs by microbroth dilution method; assay type: functional
[16] = test system: Staphylococcus aureus; assay: Ratio of ampicillin MIC to compound MIC for Staphylococcus aureus ATCC 25923 after 24 hrs by microbroth dilution method; assay type: functional
[17] = test system: Klebsiella pneumoniae; assay: Ratio of gentamycin MIC to compound MIC for Klebsiella pneumoniae ATCC 27736 after 24 hrs by microbroth dilution method; assay type: functional
[18] = test system: Klebsiella pneumoniae; assay: Ratio of ampicillin MIC to compound MIC for Klebsiella pneumoniae ATCC 27736 after 24 hrs by microbroth dilution method; assay type: functional
[19] = test system: Klebsiella pneumoniae; assay: Ratio of vancomycin MIC to compound MIC for Klebsiella pneumoniae ATCC 27736 after 24 hrs by microbroth dilution method; assay type: functional
[20] = test system: Klebsiella pneumoniae; assay: Ratio of methicillin MIC to compound MIC for Klebsiella pneumoniae ATCC 27736 after 24 hrs by microbroth dilution method; assay type: functional
[21] = test system: Candida albicans; assay: Ratio of miconazole MIC to compound MIC for Candida albicans after 48 hrs by microbroth dilution method; assay type: functional
[22] = test system: Aspergillus fumigatus; assay: Ratio of clotrimazole MIC to compound MIC for Aspergillus fumigatus after 72 hrs by microbroth dilution method; assay type: functional
[23] = test system: Aspergillus fumigatus; assay: Ratio of miconazole MIC to compound MIC for Aspergillus fumigatus after 72 hrs by microbroth dilution method; assay type: functional

Compound | MIC [1] [µg/mL] | MIC [2] [µg/mL] | MIC [3] [µg/mL] | Activity [4] | MIC [5] [µg/mL] | MIC [6] [µg/mL] | Activity [7] | MIC [8] [µg/mL] | MIC [9] [µg/mL] | MIC [10] [µg/mL] | MIC [11] [µg/mL] | Activity [12] | MIC [13] [µg/mL] | MIC [14] [µg/mL] | also measured
CC(C)CCO[C@@H]1C=CC(=O)[C@@H](Cn2cc(CCCCl)nn2)O1 | 12.5 (≈ 36.6 µM) | 6.25 (≈ 18.3 µM) | 50 (≈ 146 µM) | Dose-dependent effect | 6.25 (≈ 18.3 µM) | 50 (≈ 146 µM) | Toxic | 25 (≈ 73.1 µM) | 3.12 (≈ 9.13 µM) | 1.56 (≈ 4.56 µM) | 50 (≈ 146 µM) | Non-toxic | 50 (≈ 146 µM) | 50 (≈ 146 µM) | 
CCCCCc1cn(C[C@H]2O[C@H](OCCC(C)C)C=CC2=O)nn1 | 12.5 (≈ 37.3 µM) | 6.25 (≈ 18.6 µM) | 3.12 (≈ 9.3 µM) | Dose-dependent effect | 6.25 (≈ 18.6 µM) | > 50 | Toxic | > 50 | 3.12 (≈ 9.3 µM) | 3.12 (≈ 9.3 µM) | > 50 | Non-toxic | > 50 | > 50 | 
CCCCCCc1cn(C[C@H]2O[C@H](OCCC(C)C)C=CC2=O)nn1 | 25 (≈ 71.5 µM) | 6.25 (≈ 17.9 µM) | 12.5 (≈ 35.8 µM) | Dose-dependent effect | 6.25 (≈ 17.9 µM) | > 50 | Toxic | > 50 | 1.56 (≈ 4.46 µM) | 3.12 (≈ 8.93 µM) | > 50 | Non-toxic | > 50 | > 50 | 
CCCCCCCCc1cn(C[C@H]2O[C@H](OCCC(C)C)C=CC2=O)nn1 | 50 (≈ 132 µM) | 3.12 (≈ 8.26 µM) | 3.12 (≈ 8.26 µM) | Dose-dependent effect | 3.12 (≈ 8.26 µM) | > 50 | Toxic | > 50 | 0.78 (≈ 2.07 µM) | 0.78 (≈ 2.07 µM) | > 50 | Non-toxic | > 50 | > 50 | Ratio [15]: 16; Ratio [16]: 16; Ratio [17]: 2; Ratio [18]: 16; Ratio [19]: 16; Ratio [20]: 8
CCCCCCCCc1cn(C[C@H]2O[C@H](OCCCC)C=CC2=O)nn1 | 25 (≈ 68.8 µM) | > 50 | 6.25 (≈ 17.2 µM) |  | > 50 | > 50 |  | 6.25 (≈ 17.2 µM) | > 50 | 6.25 (≈ 17.2 µM) | > 50 |  | 25 (≈ 68.8 µM) | > 50 | Ratio [21]: 4
CC(C)CCO[C@@H]1C=CC(=O)[C@@H](Cn2cc(C=O)nn2)O1 | 25 (≈ 85.2 µM) | > 50 | 3.12 (≈ 10.6 µM) | Dose-dependent effect | > 50 | 25 (≈ 85.2 µM) | Toxic | > 50 | 50 (≈ 170 µM) | 50 (≈ 170 µM) | 50 (≈ 170 µM) | Non-toxic | 50 (≈ 170 µM) | 50 (≈ 170 µM) | 
CC(C)CCO[C@@H]1C=CC(=O)[C@@H](Cn2cc(C(C)(C)C)nn2)O1 | 12.5 (≈ 38.9 µM) | 12.5 (≈ 38.9 µM) | > 50 | Dose-dependent effect | 12.5 (≈ 38.9 µM) | > 50 | Toxic | 25 (≈ 77.8 µM) | > 50 | 1.56 (≈ 4.85 µM) | > 50 | Non-toxic | 25 (≈ 77.8 µM) | > 50 | 
CC(C)CCO[C@@H]1C=CC(=O)[C@@H](Cn2cc(-c3ccccc3)nn2)O1 | 12.5 (≈ 36.6 µM) | 12.5 (≈ 36.6 µM) | 50 (≈ 146 µM) | Dose-dependent effect | 12.5 (≈ 36.6 µM) | 50 (≈ 146 µM) | Toxic | 12.5 (≈ 36.6 µM) | 3.12 (≈ 9.14 µM) | 6.25 (≈ 18.3 µM) | 50 (≈ 146 µM) | Non-toxic | 25 (≈ 73.2 µM) | 50 (≈ 146 µM) | 
CC(C)CCO[C@@H]1C=CC(=O)[C@@H](Cn2cc(-c3ccc(F)cc3)nn2)O1 | 6.25 (≈ 17.4 µM) | 3.12 (≈ 8.68 µM) | 1.56 (≈ 4.34 µM) | Dose-dependent effect | 3.12 (≈ 8.68 µM) | 50 (≈ 139 µM) | Toxic | 6.25 (≈ 17.4 µM) | > 50 | 0.78 (≈ 2.17 µM) | > 50 | Non-toxic | 50 (≈ 139 µM) | > 50 | Ratio [15]: 16; Ratio [16]: 16; Ratio [21]: 4
CC(C)CCO[C@@H]1C=CC(=O)[C@@H](Cn2cc(COCC34CC5CC(CC(C5)C3)C4)nn2)O1 | 50 (≈ 113 µM) | 3.12 (≈ 7.03 µM) | 1.56 (≈ 3.52 µM) | Dose-dependent effect | 3.12 (≈ 7.03 µM) | 1.56 (≈ 3.52 µM) | Toxic | > 50 | 0.78 (≈ 1.76 µM) | 1.56 (≈ 3.52 µM) | 50 (≈ 113 µM) | Non-toxic | 50 (≈ 113 µM) | 50 (≈ 113 µM) | Ratio [17]: 2; Ratio [18]: 16; Ratio [22]: 5; Ratio [19]: 16; Ratio [20]: 8; Ratio [23]: 8
CCCCCCCCc1cnnn1C[C@H]1O[C@H](OCCC(C)C)C=CC1=O | 6.25 (≈ 16.6 µM) | 12.5 (≈ 33.1 µM) | 25 (≈ 66.2 µM) | Dose-dependent effect | 12.5 (≈ 33.1 µM) | > 50 | Toxic | 50 (≈ 132 µM) | 50 (≈ 132 µM) | 0.78 (≈ 2.07 µM) | > 50 | Non-toxic | 25 (≈ 66.2 µM) | > 50 | Ratio [15]: 16; Ratio [16]: 16
